Source: ChEMBL document CHEMBL1133516, “Biarylpropylsulfonamides as novel, potent potentiators of 2-amino-3- (5-methyl-3-hydroxyisoxazol-4-yl)- propanoic acid (AMPA) receptors” (J Med Chem, 2000)

Biological target: Glutamate receptor 4 (Homo sapiens, UniProt P48058)
Assay: Tested for potentiation towards human iGluR4 receptor expressed in HEK293 cells
Type: functional, cell-based
Outline: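 Human GluR4 flip, stably homomerically expressed in HEK-293 cells. Cells loaded 60 min with 20 µM Fluo3-AM in HEPES buffer (138 mM NaCl, 5 mM CaCl2, 10 mM glucose, pH 7.1-7.3), then washed. Calcium-influx fluorescence read after 100 µM L-glutamate with compound at various concentrations. Responses expressed as % of 100 µM cyclothiazide; EC50 ± SEM calculated.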

Glutamate receptor 4, sequence (P48058 whole entry): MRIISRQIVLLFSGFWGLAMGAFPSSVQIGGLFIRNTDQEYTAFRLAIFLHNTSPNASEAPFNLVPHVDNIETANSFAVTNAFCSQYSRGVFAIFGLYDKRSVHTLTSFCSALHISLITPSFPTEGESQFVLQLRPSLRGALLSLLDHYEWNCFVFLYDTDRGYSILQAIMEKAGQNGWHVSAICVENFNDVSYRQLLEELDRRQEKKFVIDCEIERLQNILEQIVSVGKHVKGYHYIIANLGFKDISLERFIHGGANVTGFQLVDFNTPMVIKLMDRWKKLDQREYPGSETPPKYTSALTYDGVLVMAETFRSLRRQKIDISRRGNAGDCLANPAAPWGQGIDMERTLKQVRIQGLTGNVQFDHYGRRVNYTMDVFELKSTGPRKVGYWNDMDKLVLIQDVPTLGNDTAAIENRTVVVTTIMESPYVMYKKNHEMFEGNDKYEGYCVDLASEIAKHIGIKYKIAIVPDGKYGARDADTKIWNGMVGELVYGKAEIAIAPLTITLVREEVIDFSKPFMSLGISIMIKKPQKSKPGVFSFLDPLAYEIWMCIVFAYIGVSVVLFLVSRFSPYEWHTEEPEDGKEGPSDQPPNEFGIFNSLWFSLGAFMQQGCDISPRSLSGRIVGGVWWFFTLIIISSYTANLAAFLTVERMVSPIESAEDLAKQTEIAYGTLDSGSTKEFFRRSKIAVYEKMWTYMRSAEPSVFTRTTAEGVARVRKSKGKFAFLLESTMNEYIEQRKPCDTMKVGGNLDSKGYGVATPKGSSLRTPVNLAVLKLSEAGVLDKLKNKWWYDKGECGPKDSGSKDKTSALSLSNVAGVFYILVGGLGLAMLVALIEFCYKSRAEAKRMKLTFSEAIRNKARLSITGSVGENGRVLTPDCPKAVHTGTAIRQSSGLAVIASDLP

SMILES | EC50 [µM]
CCCS(=O)(=O)NCC(C)c1ccc(-c2ccccc2F)cc1 (centres undefined) | 23.8
CC(CNS(=O)(=O)N(C)C)c1ccc(-c2ccccc2F)cc1 (centres undefined) | 4
CC(CNS(=O)(=O)C(C)C)c1ccc(-c2ccc(Cl)cc2)cc1 (centres undefined) | > 3
CCCCS(=O)(=O)NCC(C)c1ccc(-c2ccccc2F)cc1 (centres undefined) | > 100
CC(CNS(=O)(=O)Cc1ccccc1)c1ccc(-c2ccccc2F)cc1 (centres undefined) | > 100
CC(CNS(=O)(=O)C(C)C)c1ccc(-c2ccc(N)cc2)cc1 (centres undefined) | 0.13
CC(CNS(=O)(=O)C(C)C)c1ccc(C(C)(C)C)cc1 (centres undefined) | 1.2
CC(C)S(=O)(=O)NCC(CCc1ccccc1)c1ccc(C(C)(C)C)cc1 (centres undefined) | > 100
CC(CNS(=O)(=O)C(F)(F)F)c1ccc(-c2ccccc2F)cc1 (centres undefined) | 32.9
CCC(CNS(=O)(=O)C(C)C)c1ccc(C(C)(C)C)cc1 (centres undefined) | 2
CC(CNS(=O)(=O)C(C)C)c1ccc(-c2ccc(C(=O)O)cc2)cc1 (centres undefined) | 1.4
CC(C)S(=O)(=O)NCCc1ccc(-c2ccccc2F)cc1 | 7.2
CCCC(CNS(=O)(=O)C(C)C)c1ccc(C(C)(C)C)cc1 (centres undefined) | 27.9
CC(CNS(=O)(=O)C(C)C)c1ccc(-c2ccccc2)cc1 (centres undefined) | 1
CC(CNS(C)(=O)=O)c1ccc(-c2ccsc2)cc1 (centres undefined) | 4.5
CC(CNS(=O)(=O)c1ccccc1)c1ccc(-c2ccccc2F)cc1 (centres undefined) | 62.5
CC(CNS(=O)(=O)C(C)C)c1ccc(-c2ccc(C(F)(F)F)cc2)cc1 (centres undefined) | > 3
CC(CNS(=O)(=O)C(C)C)c1ccc(-c2ccsc2)cc1 (centres undefined) | 0.66
CCS(=O)(=O)NCC(C)c1ccc(-c2ccccc2F)cc1 (centres undefined) | 5.4
CC(CNS(C)(=O)=O)c1ccc(-c2ccccc2F)cc1 (centres undefined) | 19.6
CC(C)S(=O)(=O)NCCc1ccc(C(C)(C)C)cc1 | 12.8
CC(CN)c1ccc(-c2ccccc2F)cc1 (centres undefined) | > 100
CC(CNS(=O)(=O)C(C)C)c1ccc(-c2ccccc2F)cc1 (centres undefined) | 4.4
CC(C)S(=O)(=O)NCC(Cc1ccccc1)c1ccc(C(C)(C)C)cc1 (centres undefined) | > 100
Cc1ccc(-c2ccc(C(C)CNS(=O)(=O)C(C)C)cc2)cc1 (centres undefined) | 0.27
CC(CNS(=O)(=O)C(C)C)c1ccc(-c2ccc(C=O)cc2)cc1 (centres undefined) | 0.25
CC(CNS(=O)(=O)C(C)C)c1ccc(-c2ccc(C#N)cc2)cc1 (centres undefined) | 0.29
O=C(c1ccc2nccnc2c1)N1CCCCC1 [CX516] | > 1000
NS(=O)(=O)c1cc2c(cc1Cl)NC(C1CC3C=CC1C3)NS2(=O)=O (centres undefined) [CYCLOTHIAZIDE] | 3.8
